Measured values taken from ChEMBL document CHEMBL2163238, “Design, synthesis, and biological evaluation of N-alkylated deoxynojirimycin (DNJ) derivatives for the treatment of dengue virus infection” (J Med Chem, 2012).
Converted amounts (≈) assume the structure as drawn. The source made the active and inactive calls. No cut-off for these calls is given here.

Assays:
[1] = target: CYP2C19 (Homo sapiens, UniProt P33261); assay: Inhibition of human CYP2C19 at 10 uM; format: ADME
Procedure, shortened: (§1)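 Inhibition of CYP isoforms with compound at 10 μM, reported as % inhibition. CYP3A4 run with midazolam or testosterone as substrate.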

[2] = Metabolic stability in rat liver microsomes at 60 mins; format: ADME, Microsome; conditions: read-out: Stability
[3] = Plasma protein binding in human plasma; format: ADME, cell-free; conditions: read-out: PPB (converted)
Procedure, shortened: (§2)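 Binding of compound to human, rat or mouse plasma protein, reported as % bound.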

[4] = Aqueous solubility in PBS at pH 7.4; format: physicochemical; conditions: buffer
[5] = target: CYP2D6 (Homo sapiens, UniProt P10635); assay: Inhibition of human CYP2D6 at 10 uM; format: ADME
Procedure, shortened: (§3)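 Inhibition of CYP isoforms by compounds tested at 10 μM, given as percent inhibition; contract in vitro ADME panel.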

[6] = target: CYP2C9 (Homo sapiens, UniProt P11712); assay: Inhibition of human CYP2C9 at 10 uM; format: ADME; procedure, shortened: as §3
[7] = Antiviral activity against 1 MOI BVDV NADL infected in MDBK cells assessed as reduction in viral titer after 22 hrs; format: functional, cell-based, Bovine viral diarrhea virus 1-NADL; conditions: Bovine viral diarrhea virus isolates and strains, MDBK, 22 h
Procedure, shortened: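 MDBK cells (2×10^5) infected 24 h after seeding with BVDV NADL at MOI 1, with 1 h adsorption at 37 °C. Washed, then compounds at 0.1–100 μM. Media harvested 22 h post-infection and plaque-titrated on MDBK under 1% methylcellulose for 3 days. Plaques counted directly or after neutral red staining. EC50 from dose–response curves, mean of 3 independent experiments.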

[8] = Plasma protein binding in mouse plasma; format: ADME, cell-free; conditions: read-out: PPB (converted); procedure, shortened: as §2
[9] = Plasma protein binding in rat plasma; format: ADME, cell-free; conditions: read-out: PPB (converted); procedure, shortened: as §2
[10] = test system: dengue virus type 2; assay: Antiviral activity against 0.01 MOI DENV-2 NGC infected in BHK cells assessed as reduction in viral titer after 48 hrs; format: functional, organism-based
Procedure, shortened: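 BHK cells infected with DENV-2 New Guinea C at MOI 0.01 for 1 h. Inoculum removed, then compounds at 0.1–100 μM for 48 h at 37 °C. Supernatants titrated on Vero monolayers as 10-fold dilutions under 0.5% methylcellulose for 3–5 days. Foci detected by 4G2 immunostaining or crystal violet plaques. EC50 from dose–response curves, mean of 3 independent experiments.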

[11] = Metabolic stability in mouse liver microsomes at 60 mins; format: ADME, Microsome; conditions: read-out: Stability
[12] = Metabolic stability in human liver microsomes at 60 mins; format: ADME, Microsome; conditions: read-out: Stability
[13] = Aqueous solubility in PBS at pH 4; format: physicochemical; conditions: buffer
[14] = Cytotoxicity against BHK cells assessed as cell viability by MTT assay; format: cell-based, Mesocricetus auratus; conditions: hamster
[15] = target: T1, CYP3A4 (Homo sapiens, UniProt P08684); assay: (§4) Inhibition of human CYP3A4 using testosterone as substrate at 10 uM; format: ADME; conditions: probe testosterone; procedure, shortened: as §1
[16] = target: T2, CYP1A2 (Homo sapiens, UniProt P05177); assay: Inhibition of human CYP1A2 at 10 uM; format: ADME; procedure, shortened: as §1
T2 sequence (P05177 whole entry): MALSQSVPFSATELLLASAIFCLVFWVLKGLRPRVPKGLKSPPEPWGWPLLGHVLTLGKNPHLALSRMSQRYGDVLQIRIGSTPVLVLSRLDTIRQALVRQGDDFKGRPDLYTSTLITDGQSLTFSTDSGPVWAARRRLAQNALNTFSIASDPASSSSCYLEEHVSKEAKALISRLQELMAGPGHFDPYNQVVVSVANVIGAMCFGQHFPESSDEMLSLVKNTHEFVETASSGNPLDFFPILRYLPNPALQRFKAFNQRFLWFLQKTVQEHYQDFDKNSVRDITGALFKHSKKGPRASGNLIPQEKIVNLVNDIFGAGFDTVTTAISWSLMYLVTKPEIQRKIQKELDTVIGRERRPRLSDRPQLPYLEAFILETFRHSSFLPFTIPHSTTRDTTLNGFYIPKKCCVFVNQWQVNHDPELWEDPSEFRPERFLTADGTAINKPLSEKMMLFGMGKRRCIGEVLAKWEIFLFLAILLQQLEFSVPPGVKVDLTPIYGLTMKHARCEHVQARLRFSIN

[17] = target: T1, CYP3A4; assay: Inhibition of human CYP3A4 using midazolam as substrate at 10 uM; format: ADME; conditions: probe midazolam; procedure, shortened: as §1
[18] = Cytotoxicity against MDBK cells assessed as cell viability by MTT assay; format: cell-based, Bos taurus; conditions: cattle
[19] = Cytotoxicity against human Huh7.5 cells assessed as cell viability by DRAQ5 and Sapphire 700 staining; conditions: huh-7
[20] = test system: MDBK; assay: Competitive inhibition of endoplasmic reticulum-resident alpha-glucosidase in MDBK cells infected with 1 MOI BVDV assessed as decrease in viral E2 protein mobility at 0.8 to 100 uM after 24 hrs by Western blotting; format: cell-based; conditions: Bos taurus
Procedure, shortened: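 MDBK cells infected with BVDV at MOI 1 for 1 h, then compounds at 0.8, 4.0, 20 and 100 μM. Cells lysed in Laemmli buffer, run on 12% polyacrylamide gel and transferred to nitrocellulose. BVDV E2 mobility probed with monoclonal WB166 and β-actin detected in parallel. IR-dye secondary antibody, Odyssey imaging.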

[21] = test system: Dengue virus; assay: Antiviral activity against 0.01 MOI DENV infected in human Huh7.5 cells assessed as reduction in viral […] protein level at 0.1 to 100 uM after 2 days by Western blotting; format: functional, organism-based; conditions: Huh-7
[22] = Oral bioavailability in Sprague-Dawley rat at 25 mg/kg; format: ADME, organism-based; conditions: in vivo
[23] = target: Cytochrome P450 3A4 (Homo sapiens, UniProt P08684); assay: as §4; format: ADME; conditions: 10 µM; procedure, shortened: as §1
[24] = Selectivity index, ratio of CC50 for BHK cells to EC50 for DENV-2 NGC infected in BHK cells
Procedure, shortened: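 BHK cells infected with DENV-2 New Guinea C at MOI 0.01 for 1 h, then compounds at 0.1–100 μM for 48 h at 37 °C. Supernatant titrated on Vero cells under 0.5% methylcellulose, 3–5 days; foci by 4G2 immunostaining or crystal violet plaques. EC50 from yield curves; MTT CC50 in uninfected BHK; SI = CC50/EC50.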

[25] = Selectivity index, ratio of CC50 for MDBK cells to EC50 for BVDV NADL infected in MDBK cells
Procedure, shortened: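 MDBK cells infected with BVDV NADL at MOI 1, 1 h at 37 °C, washed, then compounds at 0.1–100 μM. Media harvested at 22 h, plaque-titrated on MDBK under 1% methylcellulose for 3 days, neutral red or direct count. EC50 from yield curves; MTT CC50 in uninfected MDBK; SI = CC50/EC50.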

T1 sequence (P08684 whole entry): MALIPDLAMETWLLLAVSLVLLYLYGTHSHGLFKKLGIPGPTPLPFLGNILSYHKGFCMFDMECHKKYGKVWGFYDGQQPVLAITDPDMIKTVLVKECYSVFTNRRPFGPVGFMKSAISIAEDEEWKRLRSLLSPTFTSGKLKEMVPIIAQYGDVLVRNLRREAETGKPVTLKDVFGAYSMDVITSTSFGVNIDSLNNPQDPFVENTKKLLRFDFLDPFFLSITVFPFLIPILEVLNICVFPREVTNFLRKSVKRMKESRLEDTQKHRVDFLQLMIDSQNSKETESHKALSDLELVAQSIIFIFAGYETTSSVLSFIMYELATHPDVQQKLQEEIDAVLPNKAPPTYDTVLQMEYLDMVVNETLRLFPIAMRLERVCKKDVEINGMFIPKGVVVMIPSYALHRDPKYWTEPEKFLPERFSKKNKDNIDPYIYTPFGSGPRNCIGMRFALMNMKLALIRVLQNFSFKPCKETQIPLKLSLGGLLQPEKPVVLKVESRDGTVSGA
Sequence of Cytochrome P450 3A4 (P08684 whole entry): as above
Sequence of CYP2C19 (P33261 whole entry, canonical isoform): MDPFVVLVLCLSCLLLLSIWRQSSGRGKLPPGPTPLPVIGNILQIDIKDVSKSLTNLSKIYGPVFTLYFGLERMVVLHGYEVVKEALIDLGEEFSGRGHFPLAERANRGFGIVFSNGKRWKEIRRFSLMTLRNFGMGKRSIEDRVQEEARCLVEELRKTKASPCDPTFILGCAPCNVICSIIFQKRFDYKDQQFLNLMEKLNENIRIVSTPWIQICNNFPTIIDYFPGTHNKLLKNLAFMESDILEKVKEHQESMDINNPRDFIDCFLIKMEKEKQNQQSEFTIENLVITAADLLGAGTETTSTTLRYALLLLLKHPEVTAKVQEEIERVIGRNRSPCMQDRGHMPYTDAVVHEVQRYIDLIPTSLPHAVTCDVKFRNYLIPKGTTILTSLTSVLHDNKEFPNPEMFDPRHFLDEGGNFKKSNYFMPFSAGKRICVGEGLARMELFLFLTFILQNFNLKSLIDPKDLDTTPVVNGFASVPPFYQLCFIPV
Sequence of CYP2D6 (P10635 whole entry, canonical isoform): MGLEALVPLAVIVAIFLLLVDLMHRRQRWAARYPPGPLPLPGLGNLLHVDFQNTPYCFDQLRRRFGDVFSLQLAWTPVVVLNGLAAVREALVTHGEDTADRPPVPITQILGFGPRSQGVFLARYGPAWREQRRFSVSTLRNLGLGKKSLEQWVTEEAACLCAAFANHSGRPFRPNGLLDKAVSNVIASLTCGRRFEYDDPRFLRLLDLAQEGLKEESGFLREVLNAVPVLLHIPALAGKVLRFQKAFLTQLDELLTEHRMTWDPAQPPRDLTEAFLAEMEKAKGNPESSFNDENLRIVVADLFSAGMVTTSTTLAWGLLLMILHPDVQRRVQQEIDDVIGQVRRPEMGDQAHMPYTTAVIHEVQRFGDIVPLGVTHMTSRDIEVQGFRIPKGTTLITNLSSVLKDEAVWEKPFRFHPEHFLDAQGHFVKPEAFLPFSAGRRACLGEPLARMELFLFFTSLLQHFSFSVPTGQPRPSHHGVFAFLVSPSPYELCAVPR
Sequence of CYP2C9 (P11712 whole entry): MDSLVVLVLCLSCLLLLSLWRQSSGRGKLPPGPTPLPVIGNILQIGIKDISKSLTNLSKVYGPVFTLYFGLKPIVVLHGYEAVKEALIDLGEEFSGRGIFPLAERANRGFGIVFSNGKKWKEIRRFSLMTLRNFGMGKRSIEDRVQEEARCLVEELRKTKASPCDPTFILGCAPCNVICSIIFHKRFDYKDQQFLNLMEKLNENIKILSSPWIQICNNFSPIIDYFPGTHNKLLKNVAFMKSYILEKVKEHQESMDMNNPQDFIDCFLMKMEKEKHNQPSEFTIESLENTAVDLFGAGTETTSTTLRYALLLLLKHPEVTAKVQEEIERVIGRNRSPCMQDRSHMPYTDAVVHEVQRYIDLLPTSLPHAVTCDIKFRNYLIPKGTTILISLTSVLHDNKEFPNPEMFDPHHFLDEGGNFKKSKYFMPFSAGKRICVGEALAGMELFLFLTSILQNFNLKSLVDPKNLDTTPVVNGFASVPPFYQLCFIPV

Structure (SMILES)	inhibition at 10 µM [1] [%]	remaining at 1 h [2] [%]	fraction unbound [3]	solubility [4] [µM]	inhibition at 10 µM [5] [%]	inhibition at 10 µM [6] [%]	EC50 [7] [nM]	fraction unbound [8]	fraction unbound [9]	EC50 [10] [nM]	remaining at 1 h [11] [%]	remaining at 1 h [12] [%]	solubility [13] [µM]	CC50 [14] [nM]	inhibition at 10 µM [16] [%]	inhibition at 10 µM [17] [%]	CC50 [18] [nM]	Activity [19]	Activity [10]	Activity [21]	other results
COc1ccccc1OCCCCCCN1C[C@H](O)[C@@H](O)[C@H](O)[C@H]1CO	-4.4	98	0.35	293 (≈ 108 µg/mL)	8.7	11.7	1000	0.31	0.3	800	92	99	286 (≈ 106 µg/mL)	> 500000	-1.6	12.1	> 500000	–	–	–	inhibition at 10 µM [15]: -2.4%
CCC(O)(CC)CCCCCCN1C[C@H](O)[C@@H](O)[C@H](O)[C@H]1CO	37	98	0.67	315 (≈ 105 µg/mL)	1.2	9.6	6200	0.6	0.7	6500	104	99	315 (≈ 105 µg/mL)	> 500000	7.9	21	> 500000	Non-toxic	Dose-dependent effect	Active	inhibition [20]: Active; inhibition at 10 µM [15]: 20.5%; bioavailability [22]: 56%
OC[C@@H]1[C@@H](O)[C@H](O)[C@@H](O)CN1CCCCCCOc1cccc(F)c1	0.7	[…]	0.22	283 (≈ 101 µg/mL)	10.3	6.2	500	0.21	0.29	400	104	87	271 (≈ 96.9 µg/mL)	> 500000	0.2	-2.3	> 500000	Non-toxic	Dose-dependent effect	Active	inhibition at 10 µM [15]: -2.3%
OC[C@@H]1[C@@H](O)[C@H](O)[C@@H](O)CN1CCCCCCOCc1ccccc1	14.2	91	0.48	288 (≈ 102 µg/mL)	9.1	10.7	1500	0.47	0.51	400	97	104	282 (≈ 99.7 µg/mL)	> 500000	17.3	6.6	> 500000	Non-toxic	Dose-dependent effect	Active	inhibition (INH) [23]: 3.3%
OC[C@@H]1[C@@H](O)[C@H](O)[C@@H](O)CN1CCCCCCOC1CCCCCC1	-4.9	90	0.29	295 (≈ 106 µg/mL)	2.5	5	1400	0.15	0.35	500	92	89	286 (≈ 103 µg/mL)	> 500000	9	21.2	> 500000	Non-toxic	Dose-dependent effect	Active	inhibition (INH) [23]: 3.1%
CCCC(CCC)OCCCCCCN1C[C@H](O)[C@@H](O)[C@H](O)[C@H]1CO	-1.1	80	0.09	302 (≈ 109 µg/mL)	9.1	43.5	600	0.17	0.23	300	77	73	290 (≈ 105 µg/mL)	425000	2	2.5	> 500000	–	–	–	inhibition (INH) [23]: 4.2%
OC[C@@H]1[C@@H](O)[C@H](O)[C@@H](O)CN1CCCCCCOc1cccc(C(F)(F)F)c1	-2.5	81	0.07	278 (≈ 113 µg/mL)	3.4	37.6	1500	0.08	0.1	400	92	94	281 (≈ 114 µg/mL)	400000	0.2	-18.5	> 500000	–	–	–	inhibition (INH) [23]: 3.2%
Cc1cccc(OCCCCCCN2C[C@H](O)[C@@H](O)[C@H](O)[C@H]2CO)c1	3.9	81	0.2	286 (≈ 101 µg/mL)	12.8	8.9	600	0.17	0.21	600	[…]	87	279 (≈ 98.6 µg/mL)	> 500000	21.4	28.7	> 500000	–	–	–	inhibition (INH) [23]: 2.3%
OC[C@@H]1[C@@H](O)[C@H](O)[C@@H](O)CN1CCCCCCOC1CCCCC1	–	–	–	–	–	–	400	–	–	1600	–	–	–	> 500000	–	–	480000	–	–	–	Ratio CC50/EC50 [24]: >312; inhibition [20]: Active; Ratio CC50/EC50 [25]: 1200
CCCOc1cccc(CCCN2C[C@H](O)[C@@H](O)[C@H](O)[C@H]2CO)c1	2.8	97	0.32	288 (≈ 97.8 µg/mL)	11	10.5	1200	0.4	0.43	300	87	99	281 (≈ 95.4 µg/mL)	> 500000	15.9	8.6	> 500000	Non-toxic	Dose-dependent effect	Active	inhibition [20]: Active; inhibition at 10 µM [15]: 0.7%
